Results on two molecules are retold here after ChEMBL document CHEMBL1135728, “Bis(1H-2-indolyl)methanones as a novel class of inhibitors of the platelet-derived growth factor receptor kinase” (J Med Chem, 2002).

The nature of test [1]: Inhibition of Protein kinase C isoforms epsilon and iota in vitro phosphorylation. The method in brief:
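RGS-His6-tagged PKC isoforms were expressed transiently in COS-7 cells and purified from lysate on Ni-NTA, with imidazole elution. Reactions ran 10 min at 30 °C, and phosphocellulose-bound radioactivity was counted.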

The target in test [2] is Fibroblast growth factor receptor 1 (Homo sapiens, UniProt P11362). Nature of the test: Inhibition of Fibroblast growth factor receptor 1 autophosphorylation in PAE cells. Type of test: cell-based, Sus scrofa.
Test [3] has as its target T1, Beta-adrenergic receptor kinase 1 (Homo sapiens, UniProt P25098).
T1 sequence (P25098 whole entry): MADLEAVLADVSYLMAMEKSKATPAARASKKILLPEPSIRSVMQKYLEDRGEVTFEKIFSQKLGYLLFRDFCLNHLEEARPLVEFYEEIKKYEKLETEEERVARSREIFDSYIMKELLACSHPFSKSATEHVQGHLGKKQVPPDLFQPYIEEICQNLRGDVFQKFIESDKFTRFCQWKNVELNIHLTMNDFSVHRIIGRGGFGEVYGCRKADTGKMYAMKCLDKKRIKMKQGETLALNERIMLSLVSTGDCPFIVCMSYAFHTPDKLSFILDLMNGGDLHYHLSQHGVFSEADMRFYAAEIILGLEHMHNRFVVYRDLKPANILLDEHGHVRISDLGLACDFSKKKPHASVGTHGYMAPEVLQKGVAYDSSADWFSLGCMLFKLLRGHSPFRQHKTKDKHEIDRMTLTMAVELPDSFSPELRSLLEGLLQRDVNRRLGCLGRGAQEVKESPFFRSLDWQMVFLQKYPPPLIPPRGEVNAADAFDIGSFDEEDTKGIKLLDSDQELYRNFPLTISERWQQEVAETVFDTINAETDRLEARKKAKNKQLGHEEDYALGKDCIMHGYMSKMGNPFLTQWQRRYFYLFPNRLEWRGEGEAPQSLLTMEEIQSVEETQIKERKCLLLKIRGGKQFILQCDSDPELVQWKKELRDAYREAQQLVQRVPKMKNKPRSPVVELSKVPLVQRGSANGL
Nature of the test: Inhibition of G-protein coupled receptor kinase 2 (GRK2) in vitro phosphorylation. An outline of the steps: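 GRK2 was assayed in vitro using lysates of GRK2-overexpressing 293 cells as the kinase source. Rhodopsin purified from bovine rod outer segments served as substrate.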

Test [4] addresses Platelet-derived growth factor receptor alpha (Homo sapiens, UniProt P16234). Nature of the test: Inhibition of Platelet-derived growth factor receptor alpha autophosphorylation in PAE cells. Type of test: cell-based, Sus scrofa. An outline of the steps:
(§1)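 Porcine aortic endothelial cells expressing human PDGF α- or β-receptor were used. Receptor autophosphorylation in the intact cells was read by immunoblotting.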

In test [5] the target is T2, Protein kinase C epsilon type (Homo sapiens, UniProt Q02156).
T2 sequence (Q02156 whole entry): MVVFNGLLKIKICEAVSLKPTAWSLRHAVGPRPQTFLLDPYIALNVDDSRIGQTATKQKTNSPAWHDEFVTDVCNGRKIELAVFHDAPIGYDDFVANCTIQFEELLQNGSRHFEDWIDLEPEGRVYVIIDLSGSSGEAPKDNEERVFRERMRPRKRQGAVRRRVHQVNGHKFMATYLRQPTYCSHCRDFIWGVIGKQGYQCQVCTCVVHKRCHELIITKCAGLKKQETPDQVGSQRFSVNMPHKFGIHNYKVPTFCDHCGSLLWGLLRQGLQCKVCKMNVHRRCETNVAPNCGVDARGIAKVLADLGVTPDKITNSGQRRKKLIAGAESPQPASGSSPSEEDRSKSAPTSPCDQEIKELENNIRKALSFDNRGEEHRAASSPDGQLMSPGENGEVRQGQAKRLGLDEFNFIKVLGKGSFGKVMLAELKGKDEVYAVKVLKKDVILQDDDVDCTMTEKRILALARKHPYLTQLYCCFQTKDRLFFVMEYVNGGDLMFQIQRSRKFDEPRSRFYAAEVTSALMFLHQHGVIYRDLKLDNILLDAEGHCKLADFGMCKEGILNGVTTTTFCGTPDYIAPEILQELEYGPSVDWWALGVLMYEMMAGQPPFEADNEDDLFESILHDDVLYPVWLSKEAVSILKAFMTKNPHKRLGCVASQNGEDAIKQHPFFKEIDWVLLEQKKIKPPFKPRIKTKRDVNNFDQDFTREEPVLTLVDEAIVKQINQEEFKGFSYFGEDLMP
Description: Inhibition of His-tagged Protein kinase C epsilon over-expressed in COS7 cells. The test is classed as cell-based, COS-7. An outline of the steps: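 RGS-His6-tagged PKC was transiently expressed in COS-7 cells, purified on Ni-NTA agarose and eluted with 500 mM imidazole. Reactions ran 10 min at 30 °C; phosphocellulose binding and scintillation counting gave the read-out.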

The target in test [6] is T3, Platelet-derived growth factor receptor beta (Homo sapiens, UniProt P09619). Description: Inhibition of Platelet-derived growth factor receptor beta autophosphorylation in PAE cells. The test is classed as cell-based, Sus scrofa. An outline of the steps: as §1
The target of test [7] is T3, Platelet-derived growth factor receptor beta. Nature of the test: Inhibition of purified Platelet-derived growth factor receptor beta kinase activity. The method in brief: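 PDGFβ-receptor kinase was purified from membranes of a receptor-overexpressing cell line. Inhibition was tested in an in vitro autophosphorylation assay at 10 µM ATP.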
In test [8] the target is Epidermal growth factor receptor (Homo sapiens, UniProt P00533). Description: Inhibition of Epidermal growth factor receptor autophosphorylation in A431 cells. The test is classed as cell-based, A-431. The method in brief: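 A431 cells, starved overnight in serum-free medium, were exposed to compound for 2 h and then stimulated with 100 ng/mL EGF for 10 min. Cells were extracted in lysis buffer (Hepes pH 7.5, 1% Triton), and EGFR tyrosine autophosphorylation was read by immunoblotting.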

Test [9] addresses Platelet-derived growth factor receptor (Homo sapiens, UniProt P09619+P16234). Nature of the test: Antitumor activity measured by the inhibition of platelet-derived growth factor receptor autophosphorylation in intact Swiss 3T3 cells. The test is classed as cell-based. An outline of the steps: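 Quiescent Swiss 3T3 fibroblasts moved to serum-free DMEM and exposed to compound in DMSO (final 1%) for 2 h. They were then stimulated with 100 ng/mL human recombinant PDGF-BB for 10 min at room temperature and lysed. Autophosphorylation was read by immunoblotting. Four to eight concentrations were tested across 2 orders of magnitude, and IC50 came from curve fitting over three independent experiments.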

The target of test [10] is Proto-oncogene tyrosine-protein kinase Src (Homo sapiens, UniProt P12931). Description: Inhibition of Src protein tyrosine kinase. An outline of the steps: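 Src-dependent tyrosine phosphorylation was measured in intact src-transformed NIH3T3 fibroblasts, with immunoblot read-out.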
For test [11], the target named is T3, Platelet-derived growth factor receptor beta. Nature of the test: Inhibition of Platelet-derived growth factor receptor beta kinase activity in Sf9-expressed GST-fusion protein. An outline of the steps: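 A constitutively active GST fusion of the PDGFβ-receptor cytoplasmic domain was expressed in Sf9 cells. The isolated fusion protein was tested in an in vitro autophosphorylation assay at 10 µM ATP.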

As usually defined, the IC50 is the concentration needed to halve the response being measured.

T3 sequence (P09619 whole entry): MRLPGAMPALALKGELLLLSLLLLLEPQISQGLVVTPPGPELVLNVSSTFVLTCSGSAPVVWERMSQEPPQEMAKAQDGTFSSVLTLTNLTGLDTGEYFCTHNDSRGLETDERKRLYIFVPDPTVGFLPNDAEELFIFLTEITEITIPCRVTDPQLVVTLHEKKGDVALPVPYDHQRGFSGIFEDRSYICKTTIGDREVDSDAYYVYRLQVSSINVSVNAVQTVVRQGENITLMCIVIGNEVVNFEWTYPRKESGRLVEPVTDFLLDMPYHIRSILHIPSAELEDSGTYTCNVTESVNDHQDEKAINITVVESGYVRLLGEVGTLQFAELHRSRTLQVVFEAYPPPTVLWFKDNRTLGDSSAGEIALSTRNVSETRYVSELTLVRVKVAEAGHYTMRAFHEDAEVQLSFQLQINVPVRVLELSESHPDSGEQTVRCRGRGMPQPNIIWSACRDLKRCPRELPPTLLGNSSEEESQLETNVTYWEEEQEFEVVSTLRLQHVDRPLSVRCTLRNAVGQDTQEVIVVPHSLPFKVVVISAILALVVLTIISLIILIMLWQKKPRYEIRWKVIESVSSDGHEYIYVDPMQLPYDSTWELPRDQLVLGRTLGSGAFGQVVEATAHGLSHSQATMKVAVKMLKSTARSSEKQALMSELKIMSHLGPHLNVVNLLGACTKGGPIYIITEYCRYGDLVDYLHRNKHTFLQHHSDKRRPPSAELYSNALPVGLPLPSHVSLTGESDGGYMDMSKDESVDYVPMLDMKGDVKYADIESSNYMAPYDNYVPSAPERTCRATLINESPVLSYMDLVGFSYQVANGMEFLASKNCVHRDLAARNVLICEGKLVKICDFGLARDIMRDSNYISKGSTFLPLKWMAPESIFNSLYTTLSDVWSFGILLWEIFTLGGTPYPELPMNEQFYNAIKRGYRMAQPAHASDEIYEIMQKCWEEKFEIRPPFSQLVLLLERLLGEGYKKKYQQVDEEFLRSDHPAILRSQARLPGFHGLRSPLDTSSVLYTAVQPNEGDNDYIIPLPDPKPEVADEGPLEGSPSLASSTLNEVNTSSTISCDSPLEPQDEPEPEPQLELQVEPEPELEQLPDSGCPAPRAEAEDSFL
Sequence of Platelet-derived growth factor receptor alpha (P16234 whole entry): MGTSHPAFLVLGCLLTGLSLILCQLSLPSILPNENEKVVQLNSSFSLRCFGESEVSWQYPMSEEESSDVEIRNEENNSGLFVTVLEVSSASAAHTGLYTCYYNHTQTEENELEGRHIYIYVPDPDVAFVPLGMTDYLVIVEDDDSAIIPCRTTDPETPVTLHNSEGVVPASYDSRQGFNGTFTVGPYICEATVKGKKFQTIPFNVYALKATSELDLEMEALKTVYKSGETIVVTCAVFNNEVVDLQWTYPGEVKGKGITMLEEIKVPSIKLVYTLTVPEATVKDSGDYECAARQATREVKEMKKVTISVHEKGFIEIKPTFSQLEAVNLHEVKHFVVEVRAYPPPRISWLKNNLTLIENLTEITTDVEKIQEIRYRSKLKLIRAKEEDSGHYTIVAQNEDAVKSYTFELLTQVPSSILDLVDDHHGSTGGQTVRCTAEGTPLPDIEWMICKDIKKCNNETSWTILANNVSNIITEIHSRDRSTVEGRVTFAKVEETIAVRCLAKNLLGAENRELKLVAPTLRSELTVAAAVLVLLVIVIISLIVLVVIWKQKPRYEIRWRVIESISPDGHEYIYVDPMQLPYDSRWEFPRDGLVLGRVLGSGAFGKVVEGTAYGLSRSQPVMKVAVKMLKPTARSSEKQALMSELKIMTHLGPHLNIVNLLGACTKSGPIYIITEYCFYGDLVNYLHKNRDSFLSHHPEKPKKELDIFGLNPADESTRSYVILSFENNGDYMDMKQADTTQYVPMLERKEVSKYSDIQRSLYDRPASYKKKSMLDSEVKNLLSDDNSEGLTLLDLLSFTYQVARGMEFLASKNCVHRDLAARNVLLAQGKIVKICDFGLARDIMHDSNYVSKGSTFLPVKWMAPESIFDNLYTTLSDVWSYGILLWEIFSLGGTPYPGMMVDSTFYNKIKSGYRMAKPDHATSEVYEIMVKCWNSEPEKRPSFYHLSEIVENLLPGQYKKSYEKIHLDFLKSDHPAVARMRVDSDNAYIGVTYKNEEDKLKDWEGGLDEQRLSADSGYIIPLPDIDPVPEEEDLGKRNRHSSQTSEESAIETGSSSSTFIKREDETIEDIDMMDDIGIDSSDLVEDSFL
Sequence of Proto-oncogene tyrosine-protein kinase Src (P12931 2-536 limits assumed): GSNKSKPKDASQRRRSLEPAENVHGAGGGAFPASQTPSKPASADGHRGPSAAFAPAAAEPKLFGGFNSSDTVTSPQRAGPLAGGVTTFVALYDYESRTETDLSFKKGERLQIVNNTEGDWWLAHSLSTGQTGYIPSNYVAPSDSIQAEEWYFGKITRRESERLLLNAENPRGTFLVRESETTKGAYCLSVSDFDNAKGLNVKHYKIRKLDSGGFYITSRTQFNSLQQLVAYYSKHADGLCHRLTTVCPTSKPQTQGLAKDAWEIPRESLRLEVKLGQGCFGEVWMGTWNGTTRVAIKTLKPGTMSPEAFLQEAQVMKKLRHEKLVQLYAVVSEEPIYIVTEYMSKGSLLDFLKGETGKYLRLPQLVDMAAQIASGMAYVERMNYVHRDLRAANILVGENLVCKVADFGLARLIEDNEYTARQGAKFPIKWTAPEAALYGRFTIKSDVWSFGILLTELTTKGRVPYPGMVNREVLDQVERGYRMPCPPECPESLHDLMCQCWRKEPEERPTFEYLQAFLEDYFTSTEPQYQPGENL
Sequence of Fibroblast growth factor receptor 1 (P11362 whole entry): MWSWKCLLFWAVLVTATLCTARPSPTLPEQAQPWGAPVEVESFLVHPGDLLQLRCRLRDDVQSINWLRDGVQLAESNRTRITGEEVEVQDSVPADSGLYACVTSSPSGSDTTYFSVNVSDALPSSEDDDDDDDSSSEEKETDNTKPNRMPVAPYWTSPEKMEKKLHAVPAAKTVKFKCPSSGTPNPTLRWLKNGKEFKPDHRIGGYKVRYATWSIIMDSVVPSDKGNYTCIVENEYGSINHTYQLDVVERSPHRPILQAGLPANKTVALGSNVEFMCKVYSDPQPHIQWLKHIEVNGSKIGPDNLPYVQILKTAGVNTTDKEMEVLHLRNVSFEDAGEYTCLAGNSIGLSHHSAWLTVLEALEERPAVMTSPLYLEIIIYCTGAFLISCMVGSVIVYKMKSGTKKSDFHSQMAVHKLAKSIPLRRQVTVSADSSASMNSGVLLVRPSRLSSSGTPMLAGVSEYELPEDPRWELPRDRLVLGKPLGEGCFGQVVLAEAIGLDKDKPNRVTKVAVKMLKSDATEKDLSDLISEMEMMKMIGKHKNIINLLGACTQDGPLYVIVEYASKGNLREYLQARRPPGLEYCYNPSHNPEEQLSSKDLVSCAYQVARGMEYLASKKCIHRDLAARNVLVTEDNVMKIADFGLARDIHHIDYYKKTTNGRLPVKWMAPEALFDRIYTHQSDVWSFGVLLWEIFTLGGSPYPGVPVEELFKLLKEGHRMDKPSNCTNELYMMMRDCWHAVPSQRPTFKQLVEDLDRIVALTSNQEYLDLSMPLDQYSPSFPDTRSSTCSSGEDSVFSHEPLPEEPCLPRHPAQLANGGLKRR
Sequence of Epidermal growth factor receptor (P00533 whole entry): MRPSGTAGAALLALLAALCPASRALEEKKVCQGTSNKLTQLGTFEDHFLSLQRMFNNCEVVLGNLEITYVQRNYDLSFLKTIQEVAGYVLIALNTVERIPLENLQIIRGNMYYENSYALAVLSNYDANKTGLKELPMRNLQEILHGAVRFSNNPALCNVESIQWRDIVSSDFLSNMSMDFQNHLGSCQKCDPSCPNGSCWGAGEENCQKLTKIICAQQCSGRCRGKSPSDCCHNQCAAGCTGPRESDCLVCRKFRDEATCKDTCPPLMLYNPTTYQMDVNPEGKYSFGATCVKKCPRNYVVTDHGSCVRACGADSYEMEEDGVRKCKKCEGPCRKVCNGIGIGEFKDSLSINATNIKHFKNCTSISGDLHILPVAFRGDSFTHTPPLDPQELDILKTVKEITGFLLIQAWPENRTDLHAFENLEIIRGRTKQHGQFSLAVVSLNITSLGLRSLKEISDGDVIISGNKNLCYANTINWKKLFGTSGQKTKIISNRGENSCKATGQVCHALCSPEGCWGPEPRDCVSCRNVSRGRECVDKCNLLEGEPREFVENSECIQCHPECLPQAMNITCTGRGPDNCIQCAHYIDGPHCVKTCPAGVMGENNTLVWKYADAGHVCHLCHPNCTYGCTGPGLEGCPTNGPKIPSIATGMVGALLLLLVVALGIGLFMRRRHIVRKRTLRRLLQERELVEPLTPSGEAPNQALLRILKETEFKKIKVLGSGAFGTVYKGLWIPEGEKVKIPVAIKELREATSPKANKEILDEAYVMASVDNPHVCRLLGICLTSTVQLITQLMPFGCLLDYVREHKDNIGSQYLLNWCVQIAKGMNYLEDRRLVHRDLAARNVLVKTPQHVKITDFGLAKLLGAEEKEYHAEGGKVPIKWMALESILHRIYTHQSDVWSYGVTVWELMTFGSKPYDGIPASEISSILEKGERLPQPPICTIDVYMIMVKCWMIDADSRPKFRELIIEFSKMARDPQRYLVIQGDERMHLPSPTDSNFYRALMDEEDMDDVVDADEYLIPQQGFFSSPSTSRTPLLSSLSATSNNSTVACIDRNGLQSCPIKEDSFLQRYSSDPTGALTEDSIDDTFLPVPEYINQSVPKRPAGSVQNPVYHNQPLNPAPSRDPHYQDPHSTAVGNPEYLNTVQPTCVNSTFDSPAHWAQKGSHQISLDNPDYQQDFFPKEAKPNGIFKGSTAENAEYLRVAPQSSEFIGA

`CC(=O)Oc1ccc2[nH]c(C(=O)c3cc4ccccc4[nH]3)cc2c1`: the IC50 in [1] is 17 µM; in test [2], 200 nM; in [3] it was over 100 µM; in test [4], 100 nM; in test [5], over 100 µM; in [6], 4900 nM. Also, the IC50 was 300 nM in test [7]; over 30 µM in [8]; 300 nM in test [9]; over 30 µM in test [10]; 70 nM in test [11].

For `CN(C)CC(=O)Oc1ccc2[nH]c(C(=O)c3cc4ccccc4[nH]3)cc2c1`, the IC50 in test [1] was 15.1 µM; in test [2], over 10000 nM; in [3], over 100 µM; in [4] it was 100 nM; in test [5], 30 µM; in test [6], 100 nM. Moreover, the IC50 is 100 nM in test [7]; over 30 µM in test [8]; 100 nM in test [9]; over 30 µM in [10]; 1300 nM in [11].
